Our source for the CL and Kp values is ChEMBL document CHEMBL1287671, “Design, synthesis and SAR of a novel series of benzimidazoles as potent NPY Y5 antagonists” (Bioorg Med Chem Lett, 2010).

The subject of one data set is Liver microsomes. Put plainly: Intrinsic clearance in human liver microsomes. The format is ADME, Microsome. In short, it runs like this: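 Intrinsic clearance measured in human liver microsomes; expressed as ml/min/g liver.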
Data set [1] in a line: Ratio of drug level in brain to blood in rat at 0.5 mg/kg, iv after 1 hr. The format is ADME, organism-based. Also on record: dose 0.5 mg/kg, route intravenous. In short, it runs like this:
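Male rats given 0.5 mg/kg iv; brain and blood levels sampled 1 h after dosing and expressed as brain/blood partition.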

The structures appear in SMILES notation.

For orientation: Kp means the ratio of the level in a tissue or fluid to that in plasma or blood. Compound `O=C1O[C@]2(CC[C@H](c3nc4cc(OC(F)(F)F)ccc4[nH]3)CC2)CN1c1ccccn1` displayed a CL with Liver microsomes of 0.5 mL/min/g. The Kp at 1 h in data set [1] came out at 0.5. The compound `Cc1ccccc1N1C[C@]2(CC[C@@H](c3nc4ccc(OC(F)(F)F)cc4[nH]3)CC2)OC1=O` showed a CL in the data set on Liver microsomes of 0.5 mL/min/g. The compound `O=C1OC2(CCN(c3nc4cc(C(F)(F)F)ccc4[nH]3)CC2)CN1c1ccccc1` gave a CL in the data set with Liver microsomes of 0.5 mL/min/g. Besides, in data set [1], the Kp at 1 h is 0.2. The matching figures for `O=C1O[C@]2(CC[C@H](c3nc4cc(OC(F)(F)F)ccc4[nH]3)CC2)CN1c1ccccc1F`: 0.5 mL/min/g and 0.8. Turning to `O=C1OC2(CCN(c3nc4cc(-c5ccc(F)cc5)ccc4[nH]3)CC2)CN1c1ccccc1`, the CL in the data set with Liver microsomes stood at 7 mL/min/g. In the data set with Liver microsomes, `N#Cc1ccc2nc([C@H]3CC[C@]4(CC3)CN(c3ccccc3)C(=O)O4)[nH]c2c1` came in with a CL of 0.5 mL/min/g. Further, the Kp at 1 h in data set [1] is < 0.03. As to `O=C1O[C@]2(CC[C@H](c3nc4cc(C(F)(F)F)ccc4[nH]3)CC2)CN1c1ccccn1`, the CL in the data set on Liver microsomes was found to be 0.5 mL/min/g. The compound `O=C1OC2(CCN(c3nc4cc(OC(F)(F)F)ccc4[nH]3)CC2)CN1c1ccccc1` yielded a CL with Liver microsomes of 0.5 mL/min/g. Besides, the Kp at 1 h in data set [1] is 0.3. As to `O=C1O[C@]2(CC[C@H](c3nc4cc(OC(F)(F)F)ccc4[nH]3)CC2)CN1c1ccc(F)cc1`, the CL in the data set on Liver microsomes worked out at 0.5 mL/min/g. On to `N#Cc1ccc2nc([C@H]3CC[C@]4(CC3)CN(c3ccccn3)C(=O)O4)[nH]c2c1`, for which, in the data set on Liver microsomes, the CL is 15 mL/min/g. The compound `O=C1O[C@]2(CC[C@H](c3nc4ccc(OC(F)(F)F)cc4[nH]3)CC2)CN1c1ccccc1` registered a CL in the data set on Liver microsomes of 0.5 mL/min/g. Moreover, in data set [1], the Kp at 1 h was determined as 0.6. In turn, `Cc1ncccc1N1C[C@]2(CC[C@@H](c3nc4ccc(OC(F)(F)F)cc4[nH]3)CC2)OC1=O` yielded a CL in the data set with Liver microsomes of 0.6 mL/min/g. `O=C1OC2(CCN(c3nc4cc(F)ccc4[nH]3)CC2)CN1c1ccccc1` displayed a CL in the data set on Liver microsomes of 7 mL/min/g.

In turn, `O=C1OC2(CCN(c3nc4cc(Br)ccc4[nH]3)CC2)CN1c1ccccc1` returned a CL in the data set on Liver microsomes of 2.5 mL/min/g.

The compound `O=C1O[C@]2(CC[C@H](c3nc4ccc(OC(F)(F)F)cc4[nH]3)CC2)CN1c1ccccc1Cl` came in with a CL in the data set on Liver microsomes of 0.5 mL/min/g. Take `O=C1O[C@]2(CC[C@H](c3nc4cc(C(F)(F)F)ccc4[nH]3)CC2)CN1c1ccccc1`: the CL in the data set with Liver microsomes is 0.5 mL/min/g. Besides, in data set [1], the Kp at 1 h amounted to 0.3. Regarding `N#Cc1ccc2[nH]c([C@H]3CC[C@]4(CC3)CN(c3ccc(F)cc3)C(=O)O4)nc2c1`, the CL with Liver microsomes is 0.5 mL/min/g. `O=C1O[C@]2(CC[C@H](c3nc4cc(OC(F)(F)F)ccc4[nH]3)CC2)CN1c1cccnc1` returned a CL with Liver microsomes of 0.5 mL/min/g. For the compound `O=C(Nc1nc(-c2ccccn2)cs1)N1CCC2(CC1)CN(c1ccccc1)C(=O)O2`, in the data set with Liver microsomes, the CL was 0.6 mL/min/g. In addition, the Kp at 1 h in data set [1] is < 0.1. The compound `O=C1OC2(CCN(c3nc4ccccc4[nH]3)CC2)CN1c1ccccc1` came in with a CL in the data set with Liver microsomes of 9.8 mL/min/g. The compound `Cc1cccc(N2C[C@]3(CC[C@@H](c4nc5ccc(OC(F)(F)F)cc5[nH]4)CC3)OC2=O)n1` returned a CL with Liver microsomes of 0.6 mL/min/g. The same measure, in the same setting: for `O=C1O[C@]2(CC[C@H](c3nc4ccc(OC(F)(F)F)cc4[nH]3)CC2)CN1c1cccc(F)n1` the value was 0.5 mL/min/g.
